Reference: ChEMBL document CHEMBL3593208 (Bioorg Med Chem, 2015)

How the values were obtained:
[1] = Cytotoxicity against human NMC-797 cells assessed as cell viability after 48 hrs by luminescence assay; type: functional, cell-based; details: NMC-797, 48 h
Summary of the method: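 797 cells seeded at 2.0×10^4 cells/well in 384-well plates. Compound was pin-transferred in a dose-response series with 0.02% DMSO final and incubated 48 h. Viability was read as ATP-dependent luminescence. IC50 was estimated by logistic regression of replicate measurements against dose, with standard error of logIC50.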

[2] = Cytotoxicity against human NMC-10326 cells assessed as cell viability after 48 hrs by luminescence assay; type: functional, cell-based
Summary of the method: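 Cells seeded in 384-well plates at 2.0×10^4 cells/well; compound pin-transferred in a dose series, final DMSO 0.02%. After 48 h exposure, viability read as ATP-dependent luminescence (ATPLite). IC50 estimated from replicate measurements by logistic regression.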

[3] = target: T1, Histone deacetylase 8 (Homo sapiens, UniProt Q9BY41); assay: Inhibition of recombinant full-length HDAC8 (unknown origin) using MAZ1600/MAZ1675 as substrate assessed as release of 7 amino-4-methylcoumarin measured every 5 mins by fluorescence assay
T1 sequence (Q9BY41 whole entry): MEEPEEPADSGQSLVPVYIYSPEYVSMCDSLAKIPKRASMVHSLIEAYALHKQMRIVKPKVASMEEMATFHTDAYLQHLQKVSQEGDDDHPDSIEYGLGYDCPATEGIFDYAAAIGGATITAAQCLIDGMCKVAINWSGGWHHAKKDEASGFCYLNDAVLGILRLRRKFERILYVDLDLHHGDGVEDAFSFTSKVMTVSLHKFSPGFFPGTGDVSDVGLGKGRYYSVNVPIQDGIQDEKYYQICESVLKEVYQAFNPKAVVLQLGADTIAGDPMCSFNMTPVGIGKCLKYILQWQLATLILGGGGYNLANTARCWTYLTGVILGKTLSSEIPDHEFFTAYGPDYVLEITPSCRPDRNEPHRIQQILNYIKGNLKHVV
Summary of the method: (§1)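 AMC release after deacetylase plus trypsin action read every 5 min. First derivative in the linear range used. Replicates normalised to DMSO controls (<0.5%). IC50 by logistic regression, unconstrained max/min.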

[4] = target: Histone deacetylase 1 (Homo sapiens, UniProt Q13547); assay: Inhibition of recombinant full-length HDAC1 (unknown origin) using MAZ1600/MAZ1675 as substrate assessed as release of 7 amino-4-methylcoumarin measured every 5 mins by fluorescence assay; summary of the method: as §1
[5] = target: Histone deacetylase 2 (Homo sapiens, UniProt Q92769); assay: Inhibition of recombinant full-length HDAC2 (unknown origin) using MAZ1600/MAZ1675 as substrate assessed as release of 7 amino-4-methylcoumarin measured every 5 mins by fluorescence assay; summary of the method: as §1
[6] = target: Histone deacetylase 3 (Homo sapiens, UniProt O15379); assay: Inhibition of recombinant full-length HDAC3 (unknown origin) using MAZ1600/MAZ1675 as substrate assessed as release of 7 amino-4-methylcoumarin measured every 5 mins by fluorescence assay
[7] = target: T2, Protein deacetylase HDAC6 (Homo sapiens, UniProt Q9UBN7); assay: Inhibition of recombinant full-length HDAC6 (unknown origin) using MAZ1600/MAZ1675 as substrate assessed as release of 7 amino-4-methylcoumarin measured every 5 mins by fluorescence assay
T2 sequence (Q9UBN7 whole entry): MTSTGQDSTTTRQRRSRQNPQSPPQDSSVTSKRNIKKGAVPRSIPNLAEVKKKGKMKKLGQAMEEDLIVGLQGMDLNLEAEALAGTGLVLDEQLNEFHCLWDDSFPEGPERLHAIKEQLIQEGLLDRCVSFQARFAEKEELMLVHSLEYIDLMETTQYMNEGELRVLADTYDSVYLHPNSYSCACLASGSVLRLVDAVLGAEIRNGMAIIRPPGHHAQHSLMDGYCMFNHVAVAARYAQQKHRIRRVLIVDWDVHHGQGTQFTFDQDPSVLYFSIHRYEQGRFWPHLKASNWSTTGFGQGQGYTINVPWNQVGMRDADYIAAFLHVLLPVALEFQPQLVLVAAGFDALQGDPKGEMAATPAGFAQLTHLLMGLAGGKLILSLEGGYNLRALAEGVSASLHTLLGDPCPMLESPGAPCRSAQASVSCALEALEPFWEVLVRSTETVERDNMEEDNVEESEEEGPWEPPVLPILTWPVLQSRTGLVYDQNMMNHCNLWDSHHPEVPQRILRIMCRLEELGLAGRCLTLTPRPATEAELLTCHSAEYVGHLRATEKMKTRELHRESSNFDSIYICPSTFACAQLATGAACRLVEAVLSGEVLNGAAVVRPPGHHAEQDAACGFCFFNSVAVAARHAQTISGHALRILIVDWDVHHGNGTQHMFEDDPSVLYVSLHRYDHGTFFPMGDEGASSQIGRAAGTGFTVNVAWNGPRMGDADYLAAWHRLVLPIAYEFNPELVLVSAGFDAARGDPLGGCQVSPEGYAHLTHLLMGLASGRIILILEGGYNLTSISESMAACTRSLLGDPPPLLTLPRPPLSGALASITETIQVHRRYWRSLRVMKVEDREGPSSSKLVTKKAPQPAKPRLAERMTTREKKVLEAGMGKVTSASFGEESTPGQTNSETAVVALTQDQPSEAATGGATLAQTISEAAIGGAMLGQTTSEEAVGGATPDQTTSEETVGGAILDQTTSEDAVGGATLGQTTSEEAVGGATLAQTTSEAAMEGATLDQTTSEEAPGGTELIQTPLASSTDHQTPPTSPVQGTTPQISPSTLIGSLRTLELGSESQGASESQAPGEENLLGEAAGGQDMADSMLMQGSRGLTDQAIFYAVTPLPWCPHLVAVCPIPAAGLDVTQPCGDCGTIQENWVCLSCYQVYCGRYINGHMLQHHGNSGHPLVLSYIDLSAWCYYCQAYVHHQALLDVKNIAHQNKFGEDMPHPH
Summary of the method: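 AMC release after deacetylase/trypsin action read every 5 min. Linear-range first derivative normalised to DMSO controls (<0.5%). IC50 by unconstrained logistic regression.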

Histone deacetylase 1, sequence (Q13547 whole entry): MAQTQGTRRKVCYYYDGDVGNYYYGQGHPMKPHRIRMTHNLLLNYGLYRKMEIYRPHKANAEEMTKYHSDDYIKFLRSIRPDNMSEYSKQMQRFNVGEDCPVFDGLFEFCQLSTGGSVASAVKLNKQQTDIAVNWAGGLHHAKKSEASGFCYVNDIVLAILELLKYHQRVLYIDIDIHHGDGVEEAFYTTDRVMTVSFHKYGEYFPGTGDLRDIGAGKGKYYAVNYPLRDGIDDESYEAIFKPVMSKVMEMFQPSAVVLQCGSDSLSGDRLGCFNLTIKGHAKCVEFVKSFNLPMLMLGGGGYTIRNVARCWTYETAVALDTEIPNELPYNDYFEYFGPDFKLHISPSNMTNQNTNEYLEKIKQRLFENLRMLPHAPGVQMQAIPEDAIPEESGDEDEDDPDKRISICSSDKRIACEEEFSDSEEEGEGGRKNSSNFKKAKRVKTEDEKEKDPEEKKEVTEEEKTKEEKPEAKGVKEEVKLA
Histone deacetylase 2, sequence (Q92769 whole entry): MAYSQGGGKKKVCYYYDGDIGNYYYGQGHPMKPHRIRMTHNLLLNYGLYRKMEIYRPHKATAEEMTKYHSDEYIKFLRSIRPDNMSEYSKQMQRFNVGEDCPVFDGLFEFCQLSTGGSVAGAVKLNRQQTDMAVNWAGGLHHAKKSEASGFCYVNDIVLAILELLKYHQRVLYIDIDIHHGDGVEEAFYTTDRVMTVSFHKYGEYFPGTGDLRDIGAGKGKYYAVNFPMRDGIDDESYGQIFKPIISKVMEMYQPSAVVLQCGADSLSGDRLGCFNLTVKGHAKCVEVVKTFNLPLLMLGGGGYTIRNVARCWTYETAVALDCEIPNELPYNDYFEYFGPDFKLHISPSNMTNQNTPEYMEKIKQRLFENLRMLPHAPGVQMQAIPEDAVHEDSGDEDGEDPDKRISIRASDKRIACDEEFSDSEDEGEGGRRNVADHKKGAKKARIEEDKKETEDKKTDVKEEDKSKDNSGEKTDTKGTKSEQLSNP
Histone deacetylase 3, sequence (O15379 whole entry): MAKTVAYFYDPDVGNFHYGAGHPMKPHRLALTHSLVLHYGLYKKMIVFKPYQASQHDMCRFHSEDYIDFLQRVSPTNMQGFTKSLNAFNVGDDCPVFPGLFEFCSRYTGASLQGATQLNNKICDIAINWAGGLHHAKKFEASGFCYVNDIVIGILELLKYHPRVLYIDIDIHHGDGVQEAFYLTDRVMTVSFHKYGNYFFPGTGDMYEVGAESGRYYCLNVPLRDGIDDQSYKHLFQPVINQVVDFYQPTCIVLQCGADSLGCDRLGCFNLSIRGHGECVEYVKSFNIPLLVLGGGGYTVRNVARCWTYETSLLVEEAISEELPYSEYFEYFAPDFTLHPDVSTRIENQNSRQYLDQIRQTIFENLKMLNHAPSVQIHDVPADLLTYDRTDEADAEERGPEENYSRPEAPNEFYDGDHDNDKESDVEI

CC(C)[C@@H]1NC(=O)[C@]2(C)CSC(=N2)c2csc(n2)CNC(=O)C[C@@H](/C=C/CCS)NC1=O
IC50 ([1]; read-out: IC50): 1740 nM
IC50 ([1]; read-out: pIC50 (converted)): 1730 nM
IC50 ([2]; read-out: IC50): 11900 nM
IC50 ([2]; read-out: pIC50 (converted)): 11900 nM
IC50 [3]: 255 nM

CCCCCCCC(=O)SCC/C=C/[C@@H]1CC(=O)NCc2cccc(n2)C2=N[C@@](C)(CS2)C(=O)N[C@@H](C(C)C)C(=O)N1
IC50 [4]: 340 nM
IC50 [5]: 472 nM
IC50 [6]: 332 nM

CCCCCCCC(=O)SCC/C=C/[C@@H]1CC(=O)NCc2cc(ccn2)C2=N[C@@](C)(CS2)C(=O)N[C@@H](C(C)C)C(=O)O1
IC50 [4]: 340 nM
IC50 [5]: 655 nM
IC50 [6]: 320 nM

CCCCCCCC(=O)SCC/C=C/[C@@H]1CC(=O)NCc2cc(ccn2)C2=N[C@@](C)(CS2)C(=O)N[C@@H](C(C)C)C(=O)N1
IC50 [4]: 817 nM
IC50 [5]: 1240 nM
IC50 [6]: 846 nM

CC(C)[C@@H]1NC(=O)[C@]2(C)CSC(=N2)c2ccnc(c2)CNC(=O)C[C@@H](/C=C/CCS)OC1=O
IC50 ([1]; read-out: IC50): 90 nM
IC50 ([1]; read-out: pIC50 (converted)): 93.1 nM
IC50 ([2]; read-out: IC50): 120 nM
IC50 ([2]; read-out: pIC50 (converted)): 122 nM
IC50 [4]: 2.2 nM
IC50 [5]: 4.42 nM
IC50 [6]: 2.31 nM
IC50 [7]: 35.2 nM
IC50 [3]: 102 nM

CC(C)[C@@H]1NC(=O)[C@]2(C)CSC(=N2)c2ccnc(c2)CNC(=O)C[C@@H](/C=C/CCS)NC1=O
IC50 [4]: 13.2 nM
IC50 [5]: 20.8 nM
IC50 [6]: 14.6 nM
IC50 [7]: 2850 nM
IC50 [3]: 1490 nM

CC(C)[C@@H]1NC(=O)[C@]2(C)CSC(=N2)c2cccc(n2)CNC(=O)C[C@@H](/C=C/CCS)OC1=O
IC50 ([1]; read-out: IC50): 220 nM
IC50 ([1]; read-out: pIC50 (converted)): 222 nM
IC50 ([2]; read-out: IC50): 290 nM
IC50 ([2]; read-out: pIC50 (converted)): 298 nM
IC50 [6]: 3.07 nM
IC50 [7]: 48.5 nM
IC50 [3]: 341 nM

CCCCCCCC(=O)SCC/C=C/[C@@H]1CC(=O)NCc2cccc(n2)C2=N[C@@](C)(CS2)C(=O)N[C@@H](C(C)C)C(=O)O1
IC50 [4]: 204 nM
IC50 [5]: 350 nM
IC50 [6]: 332 nM

CC(C)[C@@H]1NC(=O)[C@]2(C)CSC(=N2)c2cccc(n2)CNC(=O)C[C@@H](/C=C/CCS)NC1=O
IC50 [4]: 42 nM
IC50 [5]: 69.8 nM
IC50 [6]: 42.5 nM
